Tests used:
[1] = Pharmacokinetic study in healthy male subjects after oral desmopressin; assay type: in vivo; conditions: human, plasma, 0.4 mg
Summary of the method: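 Healthy male volunteers (n=6), fasted 9 h, received a single oral 0.4 mg dose (2×0.2 mg tablets). Plasma was spun at 3200 rpm for 10 min, stored at −20±5 °C, spiked with IS, extracted and quantified by positive-ESI MRM UPLC–MS/MS (HSS T3 column, 40 °C; LLOQ 1.01 pg/mL). Non-compartmental analysis.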

[2] = Processed sample stability; assay type: physicochemical; conditions: 45 h at 2-8 °C, UPLC-MS/MS, mean of n=6
Summary of the method: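 Processed-sample stability was tested at LQC and HQC in human plasma, six replicates per level: autosampler 48 h, wet extract 45 h, reinjection 24 h. Extracts were analysed by UPLC–MS/MS against a 9-point calibration of 1.01–200 pg/mL. Acceptance was accuracy within ±15% and precision ≤15% RSD.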

- AUC(0-inf) [1]: 0.157 ± 0.051 ng·h/mL
- AUC(0-t) [1]: 0.149 ± 0.046 ng·h/mL
- Cmax [1]: 0.035 ± 0.0081 ng/mL
- Tmax [1]: 1.4 ± 0.48 h
- half-life [1]: 3.48 ± 0.5 h
- level at 1.25 h [1]: 0.0361 ng/mL
- Accuracy/stability (%), Process (wet extract) ([2]; spiked 3.05 pg/mL (LQC)): 94.84%
- Accuracy/stability (%), Process (wet extract) ([2]; spiked 156.23 pg/mL (HQC)): 99.20%
Compound: NC(=O)CC[C@@H]1NC(=O)[C@H](Cc2ccccc2)NC(=O)[C@H](Cc2ccc(O)cc2)NC(=O)CCSSC[C@@H](C(=O)N2CCC[C@H]2C(=O)N[C@H](CCCN=C(N)N)C(=O)NCC(N)=O)NC(=O)[C@H](CC(N)=O)NC1=O [desmopressin]
